Positions of bridges follow the written chain, without caps; N, C: chain ends. Non-standard residues stand in square brackets, D forms with d. Residues, ends and D or L forms follow the SMILES beside them. Nle = CCCC[C@H](N)C(=O)O; Orn = NCCC[C@H](N)C(=O)O

Assay [1] addresses T1, Calcitonin receptor (Rattus norvegicus) (UniProt P32214).
T1 sequence (whole entry): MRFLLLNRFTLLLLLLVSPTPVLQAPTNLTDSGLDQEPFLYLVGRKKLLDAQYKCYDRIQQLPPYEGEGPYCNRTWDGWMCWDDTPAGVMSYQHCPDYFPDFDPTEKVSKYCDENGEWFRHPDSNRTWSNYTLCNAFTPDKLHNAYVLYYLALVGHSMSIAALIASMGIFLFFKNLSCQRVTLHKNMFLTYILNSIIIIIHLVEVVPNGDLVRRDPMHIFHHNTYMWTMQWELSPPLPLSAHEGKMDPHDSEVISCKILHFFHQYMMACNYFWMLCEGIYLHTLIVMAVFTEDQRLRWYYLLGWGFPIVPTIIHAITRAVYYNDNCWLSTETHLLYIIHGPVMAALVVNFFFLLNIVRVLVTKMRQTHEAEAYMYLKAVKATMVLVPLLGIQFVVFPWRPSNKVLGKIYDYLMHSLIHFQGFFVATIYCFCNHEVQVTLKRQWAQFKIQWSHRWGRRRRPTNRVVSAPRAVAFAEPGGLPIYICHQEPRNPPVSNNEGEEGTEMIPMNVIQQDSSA
Put plainly: Affinity for calcitonin receptor of rat brain relative to [125I]-salmon calcitonin. The method, boiled down:
(§1)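 Male Sprague–Dawley rat (250–350 g) brain membranes (~0.63 mg protein/tube) were shaken on ice for 30 min with 10 pM final [125I-Tyr22]sCT and competitor in 50 mM Tris-HCl pH 7.4 with 34 μM bacitracin. Tubes were centrifuged and the pellets washed, SDS-solubilized and scintillation counted. Nonspecific binding was taken with 1 μM sCT. IC50 came from probit analysis, and relative affinity set sCT = 100%.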

Assay [2] deals with T2, Calcitonin receptor (Homo sapiens) (UniProt P30988).
T2 sequence (whole entry): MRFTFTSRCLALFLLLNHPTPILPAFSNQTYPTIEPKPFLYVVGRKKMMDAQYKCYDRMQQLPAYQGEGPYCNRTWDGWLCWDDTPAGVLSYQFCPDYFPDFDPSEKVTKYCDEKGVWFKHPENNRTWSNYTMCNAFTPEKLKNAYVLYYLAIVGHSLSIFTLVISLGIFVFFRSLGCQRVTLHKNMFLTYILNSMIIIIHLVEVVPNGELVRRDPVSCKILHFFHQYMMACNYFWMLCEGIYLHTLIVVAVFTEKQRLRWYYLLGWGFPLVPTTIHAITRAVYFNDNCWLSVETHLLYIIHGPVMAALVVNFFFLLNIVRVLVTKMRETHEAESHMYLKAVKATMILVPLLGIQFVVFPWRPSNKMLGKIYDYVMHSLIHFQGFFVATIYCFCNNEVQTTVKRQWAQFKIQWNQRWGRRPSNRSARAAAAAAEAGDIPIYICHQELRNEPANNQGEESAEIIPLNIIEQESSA

Assay [3] addresses T3, Calcitonin receptor (Rattus norvegicus, UniProt P32214).
T3 sequence (P32214 whole entry): T1 sequence (whole entry)
The assay is described as follows: Displacement of [125I]-salmon calcitonin (sCT) from calcitonin receptor of rat brain. The method, boiled down: as §1
In general terms: Displacement assays read how much labelled ligand stays bound in the presence of the test substance.

For assay [4], the target named is T4, Calcitonin receptor (Homo sapiens, UniProt P30988).
T4 sequence (P30988 whole entry): T2 sequence (whole entry)
The assay is described as follows: Inhibition of [125I]-salmon calcitonin (sCT) binding to human calcitonin receptor I1 expressed in HEK293 cells. Format: cell-based.

As to `CCCC[C@H](NC(=O)[C@H](Cc1c[nH]cn1)NC(=O)[C@H](CC(C)C)NC(=O)[C@H](CCCCN)NC(=O)[C@H](CC(N)=O)NC(=O)[C@H](CC(C)C)NC(=O)[C@H](CCC(=O)O)NC(=O)[C@H](CCC(N)=O)NC(=O)[C@H](CO)NC(=O)[C@H](CC(C)C)NC(=O)[C@H](CCCCN)NC(=O)CNC(=O)[C@H](CC(C)C)NC(=O)[C@@H](NC(=O)[C@H](CS)NC(=O)[C@@H](NC(=O)[C@H](CO)NC(=O)[C@H](CC(C)C)NC(=O)[C@H](CC(N)=O)NC(=O)[C@H](CO)NC(=O)[C@@H](N)CS)[C@@H](C)O)C(C)C)C(=O)N[C@@H](Cc1ccc(O)cc1)C(=O)N1CCC[C@@H]1C(=O)N[C@@H](CCCN=C(N)N)C(=O)N[C@H](C(=O)N[C@@H](CC(N)=O)C(=O)N[C@H](C(=O)NCC(=O)N[C@@H](CO)C(=O)NCC(=O)N[C@H](C(=O)N1CCC[C@@H]1C(N)=O)[C@@H](C)O)[C@@H](C)O)[C@@H](C)O`, in assay [1], the Relative affinity came to 92. Further, the ED50 in assay [2] worked out at 0.046 nM.

Consider `CC[C@H](C)[C@H](NC(=O)[C@H](C)NC(=O)[C@@H](NC(=O)[C@H](CCC(N)=O)NC(=O)[C@@H]1CCCN1C(=O)[C@H](Cc1ccccc1)NC(=O)[C@@H](N[C@@H](Cc1c[nH]cn1)C(=O)N[C@@H](Cc1ccccc1)C(=O)[C@@H]1CCCN1C(=O)[C@H](CC(N)=O)NC(=O)[C@H](Cc1ccccc1)NC(=O)[C@H](CC(=O)O)NC(=O)[C@H](CCC(N)=O)NC(=O)[C@@H](NC(=O)[C@H](Cc1ccc(O)cc1)NC(=O)[C@@H](NC(=O)CNC(=O)[C@H](CC(C)C)NC(=O)[C@H](CCSC)NC(=O)[C@H](CS)NC(=O)[C@@H](NC(=O)[C@H](CO)NC(=O)[C@H](CC(C)C)NC(=O)[C@H](CC(N)=O)NC(=O)CNC(=O)[C@@H](N)CS)[C@@H](C)O)[C@@H](C)O)[C@@H](C)O)[C@@H](C)O)[C@H](C)O)C(=O)NCC(=O)N[C@H](C(=O)NCC(=O)N[C@@H](C)C(=O)N1CCC[C@H]1C(N)=O)C(C)C`, for which, in assay [1], the Relative affinity was 0.02. Besides, in assay [2], the ED50 was 99 nM.

For orientation: IC50 means the concentration that inhibits the measured activity by half. The Ki is a dissociation constant, usually derived from enzyme kinetics or from competition with a known ligand. Take `CC(C)C[C@H](NC(=O)[C@H](CCCCN)NC(=O)CNC(=O)[C@H](CC(C)C)NC(=O)[C@@H](NC(=O)[C@H](CS)NC(=O)[C@@H](NC(=O)[C@H](CO)NC(=O)[C@H](CC(C)C)NC(=O)[C@H](CC(N)=O)NC(=O)[C@H](CO)NC(=O)[C@@H](N)CS)[C@@H](C)O)C(C)C)C(=O)N[C@@H](CO)C(=O)N[C@@H](CCC(N)=O)C(=O)N[C@@H](CCC(=O)O)C(=O)N[C@@H](CC(C)C)C(=O)N[C@H]1CC(=O)NCCCC[C@@H](C(=O)N[C@@H](Cc2ccc(O)cc2)C(=O)N2CCC[C@H]2C(=O)N[C@@H](CCCN=C(N)N)C(=O)N[C@H](C(=O)N[C@@H](CC(N)=O)C(=O)N[C@H](C(=O)NCC(=O)N[C@@H](CO)C(=O)NCC(=O)N[C@H](C(=O)N2CCC[C@H]2C(N)=O)[C@@H](C)O)[C@@H](C)O)[C@@H](C)O)NC(=O)[C@H](Cc2c[nH]cn2)NC(=O)[C@H](CC(C)C)NC(=O)[C@H](CCCCN)NC1=O` (H-CSNLSTCVLGKLSQELDKLHKYPRTNTGSGTP-NH2; lactam 17-21): the IC50 at Calcitonin receptor [3] came out at 0.18 nM. For the same molecule, the Ki on Calcitonin receptor [4] (hek293) was found to be 0.05 nM.

`CC[C@H](C)[C@H](NC(=O)[C@H](C)NC(=O)[C@@H](NC(=O)[C@H](CCC(N)=O)NC(=O)[C@@H]1CCCN1C(=O)[C@H](Cc1ccccc1)NC(=O)[C@@H](NC(=O)[C@H](Cc1cnc[nH]1)NC(=O)[C@H](Cc1ccccc1)NC(=O)[C@@H]1CCCN1C(=O)[C@H](CC(N)=O)NC(=O)[C@H](Cc1ccccc1)NC(=O)[C@H](CC(=O)O)NC(=O)[C@H](CCC(N)=O)NC(=O)[C@@H](NC(=O)[C@H](Cc1ccc(O)cc1)NC(=O)[C@@H](NC(=O)CNC(=O)[C@H](CC(C)C)NC(=O)[C@H](CCSC)NC(=O)[C@@H]1CSSC[C@H](N)C(=O)NCC(=O)N[C@@H](CC(N)=O)C(=O)N[C@@H](CC(C)C)C(=O)N[C@@H](CO)C(=O)N[C@@H]([C@@H](C)O)C(=O)N1)[C@@H](C)O)[C@@H](C)O)[C@@H](C)O)[C@@H](C)O)C(=O)NCC(=O)N[C@H](C(=O)NCC(=O)N[C@@H](C)C(=O)N1CCC[C@H]1C(N)=O)C(C)C` (H-CGNLSTCMLGTYTQDFNPFHTFPQTAIGVGAP-NH2; disulfide 1-7): the IC50 at Calcitonin receptor [3] is 1910 nM. Further, at Calcitonin receptor [4] (hek293), the inhibitory constant (Ki) came to 1230 nM.

As for `CCCC[C@H](NC(=O)[C@H](Cc1c[nH]cn1)NC(=O)[C@H](CC(C)C)NC(=O)[C@H](CCCCN)NC(=O)[C@H](CC(N)=O)NC(=O)[C@H](CC(C)C)NC(=O)[C@H](CCC(=O)O)NC(=O)[C@H](CCC(N)=O)NC(=O)[C@H](CO)NC(=O)[C@H](CC(C)C)NC(=O)[C@H](CCCCN)NC(=O)CNC(=O)[C@H](CC(C)C)NC(=O)[C@@H](NC(=O)[C@@H]1CSSC[C@H](N)C(=O)N[C@@H](CO)C(=O)N[C@@H](CC(N)=O)C(=O)N[C@@H](CC(C)C)C(=O)N[C@@H](CO)C(=O)N[C@@H]([C@@H](C)O)C(=O)N1)C(C)C)C(=O)N[C@@H](Cc1ccc(O)cc1)C(=O)N1CCC[C@H]1C(=O)N[C@@H](CCCN=C(N)N)C(=O)N[C@H](C(=O)N[C@@H](CC(N)=O)C(=O)N[C@H](C(=O)NCC(=O)N[C@@H](CO)C(=O)NCC(=O)N[C@H](C(=O)N1CCC[C@H]1C(N)=O)[C@@H](C)O)[C@@H](C)O)[C@@H](C)O` (H-CSNLSTCVLGKLSQELNKLH[Nle]YPRTNTGSGTP-NH2; disulfide 1-7), at Calcitonin receptor [3], the IC50 amounted to 0.408 nM. Further, the inhibitory constant (Ki) on Calcitonin receptor [4] (hek293) turned out to be 0.069 nM.

With `CC(C)C[C@H](NC(=O)[C@H](CCCCN)NC(=O)CNC(=O)[C@H](CC(C)C)NC(=O)[C@@H](NC(=O)[C@@H]1CSSC[C@H](N)C(=O)N[C@@H](CO)C(=O)N[C@@H](CC(N)=O)C(=O)N[C@@H](CC(C)C)C(=O)N[C@@H](CO)C(=O)N[C@@H]([C@@H](C)O)C(=O)N1)C(C)C)C(=O)N[C@@H](CO)C(=O)N[C@@H](CCC(N)=O)C(=O)N[C@@H](CCC(=O)O)C(=O)N[C@@H](CC(C)C)C(=O)N[C@@H](Cc1c[nH]cn1)C(=O)N[C@@H](CCCCN)C(=O)N[C@@H](CC(C)C)C(=O)N[C@@H](CCC(N)=O)C(=O)N[C@H](C(=O)N[C@@H](Cc1ccc(O)cc1)C(=O)N1CCC[C@H]1C(=O)N[C@@H](CCCNC(=N)N)C(=O)N[C@H](C(=O)N[C@@H](CC(N)=O)C(=O)N[C@H](C(=O)NCC(=O)N[C@@H](CO)C(=O)NCC(=O)N[C@H](C(=O)N1CCC[C@H]1C(N)=O)[C@@H](C)O)[C@@H](C)O)[C@@H](C)O)[C@@H](C)O`, the IC50 on Calcitonin receptor [3] is 0.377 nM. Further, on Calcitonin receptor [4], the inhibitory constant (Ki) came to […].

As for `CC(C)C[C@H](NC(=O)[C@H](CCCCN)NC(=O)CNC(=O)[C@H](CC(C)C)NC(=O)[C@@H](NC(=O)[C@H](CS)NC(=O)[C@@H](NC(=O)[C@H](CO)NC(=O)[C@H](CC(C)C)NC(=O)[C@H](CC(N)=O)NC(=O)[C@H](CO)NC(=O)[C@@H](N)CS)[C@@H](C)O)C(C)C)C(=O)N[C@@H](CO)C(=O)N[C@@H](CCC(N)=O)C(=O)N[C@@H](CCC(=O)O)C(=O)N[C@@H](CC(C)C)C(=O)N[C@H]1CC(=O)NCCC[C@@H](C(=O)N[C@@H](Cc2ccc(O)cc2)C(=O)N2CCC[C@H]2C(=O)N[C@@H](CCCN=C(N)N)C(=O)N[C@H](C(=O)N[C@@H](CC(N)=O)C(=O)N[C@H](C(=O)NCC(=O)N[C@@H](CO)C(=O)NCC(=O)N[C@H](C(=O)N2CCC[C@H]2C(N)=O)[C@@H](C)O)[C@@H](C)O)[C@@H](C)O)NC(=O)[C@H](Cc2c[nH]cn2)NC(=O)[C@H](CC(C)C)NC(=O)[C@H](CCCCN)NC1=O` (H-CSNLSTCVLGKLSQELDKLH[Orn]YPRTNTGSGTP-NH2; lactam 17-21), the 50% inhibitory concentration (IC50) at Calcitonin receptor [3] was 0.249 nM. For the same molecule, the inhibitory constant (Ki) at Calcitonin receptor [4] (hek293) is 0.069 nM.

Regarding `CCCC[C@H](NC(=O)[C@H](CS)NC(=O)[C@@H](NC(=O)[C@H](CO)NC(=O)[C@H](CC(C)C)NC(=O)[C@H](CC(N)=O)NC(=O)CNC(=O)[C@@H](N)CS)[C@@H](C)O)C(=O)N[C@@H](CC(C)C)C(=O)NCC(=O)N[C@H](C(=O)N[C@@H](Cc1ccccc1)C(=O)N[C@H](C(=O)N[C@@H](CCC(N)=O)C(=O)N[C@@H](CC(=O)O)C(=O)N[C@@H](Cc1ccccc1)C(=O)N[C@H]1CC(=O)NCCC[C@@H](C(=O)N[C@@H](Cc2ccc(O)cc2)C(=O)N2CCC[C@H]2C(=O)N[C@@H](CCC(N)=O)C(=O)N[C@H](C(=O)N[C@@H](C)C(=O)N[C@H](C(=O)NCC(=O)N[C@H](C(=O)NCC(=O)N[C@@H](C)C(=O)N2CCC[C@H]2C(N)=O)C(C)C)[C@@H](C)CC)[C@@H](C)O)NC(=O)[C@H](Cc2c[nH]cn2)NC(=O)[C@H](Cc2ccccc2)NC(=O)[C@H](CCCCN)NC1=O)[C@@H](C)O)[C@@H](C)O` (H-CGNLSTC[Nle]LGTFTQDFDKFH[Orn]YPQTAIGVGAP-NH2; lactam 17-21), the IC50 on Calcitonin receptor [3] is 5.39 nM. Also, the Ki on Calcitonin receptor [4] (hek293) worked out at 0.56 nM.

For the origin of these results see ChEMBL document CHEMBL1135734, “Side-chain lactam-bridge conformational constraints differentiate the activities of salmon and human calcitonins and reveal a new design concept for potent calcitonin analogues” (J Med Chem, 2002).
